PKD1 inh – blocks activity of human protein kinase D1 | PKD1 kinase fluorescence polarization assay | inhibition, % (test concentration not listed) | hit rate 0.056% among 200,000 | Q15139 | AID 797
RanGTP-Imp inh – disruptors of Ran-importin-beta complex formation – biochemical, FRET, CFP-Ran, YFP-importin-beta, homogeneous, primary screen; cell-free CFP-Ran/YFP-importin-beta FRET ratio; inhibition, % (test concentration not listed); hit rate 1.1% among 300,000; AID 2216;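 active means more than half of the replicate wells show a fall in the fluorescence ratio signal beyond about 16%, limit read from the data, passing the limit was not always enough; inconclusive means exactly half of the replicate wells pass the set limit; inactive means fewer than half of replicates pass the limit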;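 further: 0% = DMSO wells and 100% = Ran loaded with GDP instead of GTP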
MEX-5 binding – C. elegans MEX-5 TCR-2 RNA binding activity. Q9XUB2. MEX-5/FITC-TCR2 RNA binding, fluorescence polarization; stronger effect = lower value. activity score (negative = inhibition of binding), % at 10 µM. hit rate 0.38% among 300,000;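 active means inhibition past about -25% in most replicates, and total fluorescence under double the plate's negative control median, limit read from the data; inconclusive means replicates evenly split on the limit, or fluorescence at least double controls; inactive means too little inhibition in most replicates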;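 further: 0% = DMSO and -100% = 5 µM competing unlabeled TCR2 RNA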
Target sequence (Q9XUB2 whole entry, looked up): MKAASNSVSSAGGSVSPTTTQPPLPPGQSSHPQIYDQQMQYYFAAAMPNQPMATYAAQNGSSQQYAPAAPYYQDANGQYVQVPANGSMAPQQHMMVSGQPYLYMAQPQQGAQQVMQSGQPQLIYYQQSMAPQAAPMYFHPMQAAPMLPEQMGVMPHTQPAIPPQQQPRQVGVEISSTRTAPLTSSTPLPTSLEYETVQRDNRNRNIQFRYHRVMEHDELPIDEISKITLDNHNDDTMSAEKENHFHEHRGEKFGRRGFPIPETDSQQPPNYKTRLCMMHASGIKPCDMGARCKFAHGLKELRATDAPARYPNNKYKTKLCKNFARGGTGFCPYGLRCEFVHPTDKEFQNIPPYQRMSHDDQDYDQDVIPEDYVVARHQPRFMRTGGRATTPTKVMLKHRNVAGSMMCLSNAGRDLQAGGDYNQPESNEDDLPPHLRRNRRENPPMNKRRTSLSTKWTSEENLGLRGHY
EBV gp42 block – blocks Epstein-Barr virus glycoprotein 42 binding | Q1HVG2 | Fluorescence polarization binding assay, mP read-out | inhibition, % (tested at 21.74 µM) | hit rate 0.42% among 220,000
Runt-CBFb FRET – inhibitors of human RUNX1 Runt domain binding to CBFb; Q01196+Q13951; AID 1496; hit rate 0.46% among 220,000; inhibition, % at 20 µM; Cerulean-Runt/Venus-CBFb FRET ratio 530/480, 1 h;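 active means inhibition over about 50% at 20 µM in the single-dose screen, limit read from the data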;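 further: 0% = DMSO wells and 100% = excess unlabeled CBFb competitor control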
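Measured by: fluorescence energy transfer, 422 nm excitation, 530/480 nm emission; test system: Cerulean-tagged RUNX1 Runt domain (FRET donor) fusion protein; buffer or medium: Tris pH 7.5 buffer with BSA; compound: one dose, 20 µM compound, 1% DMSO; times: two 1 h room-temperature incubations shielded from light; benchmarks: unlabeled CBFb 5 µM, positive control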
Runt-SMMHC FRET – Runt domain-CBFb-SMMHC interaction inhibition | inhibition, % at 20 µM | Cerulean-Runt/Venus-CBFb-SMMHC FRET ratio 530/480, 1 h | AID 1434 | Q01196+Q13951 | hit rate 0.74% among 220,000;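 active means mean inhibition across duplicate retests at 20 µM reaching about 50%, limit read from the data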;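 further: 0% = DMSO wells and 100% = wells with excess untagged CBFb-SMMHC; inhibitors lower the FRET ratio by blocking Runt binding to CBFb-SMMHC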
An asterisk follows results filed as active; u = inconclusive; x = no result shown. This is a sample that favours compounds with a hit; in the whole collection about 2% have one here. Unless noted, no stated cut-off is given here; in the data, active means inhibition above about 50%; inactive means the rest.

SMILES	PKD1 inh	RanGTP-Imp inh	MEX-5 binding	EBV gp42 block	Runt-CBFb FRET	Runt-SMMHC FRET
COc1ccc(/C=C2\OC(=O)c3c(OC)cccc32)cc1OC	-9	39*	2	3	5	-16
C=C1c2cc(C)ccc2NC(=O)N1c1ccc(C)cc1	0	-4	2	-6	1	-2
CC(C)=CCOc1ccc2ccc(=O)oc2c1	3	5	-2	-6	2	0
Cc1cccc2cc(C#N)c(N3CCOCC3)nc12	x	13	-3	x	x	x
COCCNC(=S)NN(c1ccccc1)c1ccccc1	-4	4	-2	-1	0	0
Cc1ccc(CN(C)C(=O)CC2C(=O)NCCN2CC2CCCCC2)cc1 (stereo not drawn)	1	4	-48*	-9	-2	-1
Cc1ccc2nc3sc(C(=O)N4CCCc5ccccc54)c(N)c3cc2c1	-3	-1	-35*	46	4	-2
CC1=CC(C)[C@H](/C=N/n2c(=O)[nH]c3c([nH]c4ccc(C)cc43)c2=O)C(C)C1 (stereo partly drawn)	6	0	0	-2	x	2
COc1cccc(NC(=O)Nc2c(C)n(C)n(-c3ccccc3)c2=O)c1	-10	115*	-1	-8	2	-3
CCCCOC(=S)NC(=O)c1sc2ccccc2c1Cl	-1	29*	-1	-5	3	3
COc1ccc2c(c1)c1nc3ccccc3nc1n2Cc1ccc(OC(C)C)c(OC)c1	5	-11	-73*	80*	-25	-59
COc1cc(-c2ccc(Nc3ccccc3C(=O)O)c(OC)c2)ccc1Nc1ccccc1C(=O)O	x	x	x	69*	17	-8
Cc1nc2c3ccccc3nc(NNC(=O)CCC(=O)N3CCC(C)CC3)n2n1	x	4	-19	x	x	x
COc1ccc(C2C=C(c3ccc(Br)s3)Nc3ncnn32)cc1OC (stereo not drawn)	-4	-179	u	91*	-18	-80
CCC(CC)COC(=O)C1=C(C)NC(=O)NC1c1ccc(N(C)C)cc1 (stereo not drawn)	x	16*	-4	x	x	x
O=C(Cc1ccc([N+](=O)[O-])cc1)N1N=C(C2CC2)CC1(O)C(F)(F)F (stereo not drawn)	3	0	0	3	x	1
Cc1cc(C)c(C#N)c(N2CCCC2)n1	-4	-3	2	-10	0	0
NC(CO)C(=O)NNCc1ccc(O)c(O)c1O (stereo not drawn)	-9	6	-33*	-3	22	21
CSc1nc(-c2ccccc2)nc(N2CCN(C)CC2)c1C(C)=O	-14	70*	-1	-32	-3	7
Cc1ccc(CNC(=O)CC(C)S(=O)(=O)c2ccc3c(c2)NC(=O)CS3)o1 (stereo not drawn)	x	-3	-17	x	x	x
CN(C)CCNC(=O)c1cc2c(s1)-c1ccccc1OC2	6	2	0	-11	4	10
Cc1ccc(C(=O)Nn2c(O)c(C=C3N=c4ccccc4=N3)sc2=S)cc1	19	-2	-2	61*	-3	-12
CCOc1ccccc1CN1CCN(Cc2nc3c(s2)CCCC3)CC1CCO (stereo not drawn)	-4	-3	0	7	x	x
CCOC(=O)N1CCN(S(=O)(=O)N2CCCC(C(=O)NCCc3ccc(OC)c(OC)c3)C2)CC1 (stereo not drawn)	x	u	-1	x	x	x
CCOc1cc(Br)c(/C=C2/C(=O)N(C)C(=S)N2CC(=O)OC)cc1OC	6	x	-32*	-6	x	x
SMILES	PKD1 inh	RanGTP-Imp inh	MEX-5 binding	EBV gp42 block	Runt-CBFb FRET	Runt-SMMHC FRET
O=C(O)/C=C/c1cn(Cc2ccccc2Cl)nc1-c1ccccc1	x	-2	-1	1	0	-1
CCCn1c(=N)c(C#N)cc2c(=O)n3ccccc3nc21	-12	179*	30	-11	32	76*
O=C(NCc1cc2ccccc2[nH]1)c1ccccc1F	x	-5	-4	x	x	x
CCCCCCc1cc2cc(C(N)=O)c(=N)oc2cc1O	3	168*	-14	103*	20	59*
CCOC(=O)CC1C(=O)NCCN1C(=O)c1ccc(Cl)c(Cl)c1 (stereo not drawn)	x	-1	2	x	x	x
O=C(CNC(=O)c1ccc(Cl)cc1Cl)OCC(=O)N1CCCC1=O	x	x	0	x	x	x
c1ccc(-c2nc(-c3ccccn3)nc(-c3ccccn3)n2)nc1	x	3	-39*	-12	1	2
CCn1c(=O)c(-c2cc(=O)[nH][nH]2)c(O)c2ccccc21	3	0	-9	-6	0	-7
CC(=O)N1C(=O)c2cccc3cccc(c23)C(=O)N1C(C)=O	-3	0	0	-17	-1	-1
O=C(c1ccc(-n2cccn2)cc1)N1CCN(c2ncccc2C(F)(F)F)CC1	x	-5	-3	x	x	x
N=c1c(S(=O)(=O)c2ccccc2)cc2c(=O)n3ccccc3nc2n1CCCN1CCOCC1	x	155*	-2	x	x	x
O=C(O)CCCCCn1c(SCC(=O)c2ccc(O)c(O)c2)nc2ccsc2c1=O	38	9	-27*	5	2	1
CCCCCn1c(=NC(=O)c2ccco2)c(C(=O)OCC)cc2c(=O)n3ccccc3nc21	7	137*	-4	2	11	42
CSc1nc(-c2ccccc2)nc(N2CCCC2)c1C(C)=O	-11	1	-1	-11	-1	-1
C=CCOc1cccc(C2C(C(=O)c3cccs3)=C(O)C(=O)N2Cc2cccnc2)c1 (stereo not drawn)	-4	-1	0	10	x	x
O=C(/C=C/c1ccc(O)c(O)c1)O[C@H](Cc1ccc(O)c(O)c1)C(=O)O	x	12	-98*	-6	42	21
N#Cc1cc2c(=O)n3ccccc3nc2n(Cc2ccco2)c1=NC(=O)c1ccco1	-2	56*	-17	-19	4	x
c1ccc(-c2nnc(-c3ccco3)o2)cc1	-2	8	0	-9	-3	4
Nc1c(C(=O)N/N=C/c2cccnc2)oc2nc(-c3ccccc3)cc(-c3ccco3)c12	x	-10	-37*	-48	-63	-100
CCCCN(C(=O)c1ccc(S(=O)(=O)N2CCCC2)cc1)C1CCS(=O)(=O)C1 (stereo not drawn)	x	-2	-1	x	x	x
COC(=O)C1C/C(=N/NS(=O)(=O)c2ccc(C)cc2)CS1 (stereo not drawn)	x	2	-2	x	x	x
COc1ccccc1C1C2=C(CCCC2=O)N(CC(=O)O)C2=C1C(=O)CCC2	x	118*	-4	x	x	x
O=c1c2ccccc2nc2n1CC/C2=C\c1ccccc1[N+](=O)[O-]	9	x	x	66*	-2	-1
CSc1ccc(C2NC(=O)c3c(sc4c3CCN(C)C4)N2)cc1 (stereo not drawn)	-3	112*	-2	-16	110*	64*
